Results filed as inconclusive are left out. Calls of active or inactive are those of the source.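 The calls were made as follows, unless noted: active = inhibition over a set limit, the all-compound mean plus 3 SD, in both replicate runs; inconclusive = over that limit in just one replicate run; inactive = at or under that limit in both runs.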
Assays:
[1] = OD615 S. cerevisiae growth inhibition, permissive medium, pilot counter-assay, permissive growth control for S. cerevisiae lifespan shortening project (AID 705;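 active = growth inhibition above 25% in both replicates, a cutoff set 3 SD above the mean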); conditions: OD615, 24 h, at 10 µM, active compounds read high
Method in brief: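 System – S. cerevisiae with engineered DeaD lifespan system · Buffer or medium – SC raffinose/galactose permissive medium · Schedule – cells pre-grown 4 h, then 24 h compound exposure, 30 °C humidified · Technique – culture turbidity as optical density at 615 nm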

[2] = Restrictive medium S. cerevisiae growth inhibition, OD615, pilot screen of yeast lifespan reduction project, restrictive growth control (AID 706;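 active = growth inhibition above a set limit, 3 SD over mean compound inhibition, in both replicates, cut at about 43% in these data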;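 also: modified DeaD lifespan yeast strain shifted to restrictive glucose medium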); conditions: OD615, 48 h, at 10 µM, active compounds read high
Method in brief: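 Material: engineered S. cerevisiae DeaD strain / Medium: glucose-based CSMM-D restrictive medium / Compound: single dose of 10 µM compound final, 0.25% DMSO / Timing: 4 h pre-incubation, 48 h exposure at 30 °C / Technique: OD615 absorbance reading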

[3] = viability gain of MRP-1-high H69AR cells under doxorubicin, pilot screen, MRP-1 activator project, CellTiter-Glo, duplicate (AID 807;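 active = viability increase at or above a cutoff of the median across tested compounds plus 3 SD, cut at about 8.5% in these data, passing the limit was not always enough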;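 also: compound pretreatment 18-22 h then 72 h combined with doxorubicin; 0% = doxorubicin alone and 100% = vehicle without doxorubicin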); conditions: H69AR viability with doxorubicin, CellTiter-Glo luminescence; at 10 µM; active compounds read high
[4] = growth suppression of beta-catenin knockout HCT116, pilot screen, human colon tumor cells (AID 823;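 active = cell viability at or below a set limit in both duplicate runs, the limit being the all-compound median minus 4 SD, cut at about 23% in these data, passing the limit was not always enough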;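 also: 0% = wells killed by 20 µM Hyamine and 100% = untreated DMSO cell wells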); conditions: CellTiter-Glo, 60 h, at 10 µM, active compounds read low
[5] = growth suppression of PTEN-deleted HCT116, pilot screen, cell-based, HCT116 clonal line, CellTiter-Glo (AID 824;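 active = viability at or below 27.92% in each of two runs, the all-compound median minus 4 SD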;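 also: 0% = 20 µM Hyamine control and 100% = vehicle cell control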); conditions: 60 h, at 10 µM, active compounds read low
[6] = inhibitors of the yeast RAM network, pilot screen, dse1pr::URA3 reporter, 5-FOA selection (AID 869);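 also: 0% = DMSO wells with no growth and 100% = 10 µM 1-NA-PP1 with full growth; RAM network block rescues cells from 5-FOA so hits raise OD615 growth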; conditions: S. cerevisiae dse1pr::URA3 5-FOA growth, OD615, 2 d; at 10 µM; active compounds read high; strain carries analog-sensitive mutant Cbk1 kinase
[7] = RAM signaling pathway blockade in yeast – S. cerevisiae, Pdr1DBD-CYC8 efflux-inhibited sensitized strain, primary screen (AID 1298;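 active = RAM network inhibition above 8.4% in each of two replicates, 3 SD over the compound average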;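 also: 0% = DMSO untreated cells without growth and 100% = 10 µM 1-NA-PP1 full growth; higher means more yeast growth rescued from 5-FOA killing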); conditions: S. cerevisiae cbk1-as DSE1-URA3 strain, 5-FOA growth OD615, 2 d; at 50 µM; active compounds read high

Cc1ccc2oc(=O)c3cc(C(=O)N4CCN(c5ncccn5)CC4)sc3c2c1
inactive: growth inhibition [1] -7.63% | growth inhibition [2] -1.9% | viability increase [3] -3.11% | viability [4] 107% | viability [5] 98.1% | inhibition [6] 1.62% | RAM network inhibition [7] 2.64%

Cc1ccc(-c2nc3cnccn3c2Nc2ccccc2)o1
inactive: growth inhibition [1] 0.205% | growth inhibition [2] 14.9% | viability increase [3] -0.77% | viability [4] 91.2% | viability [5] 84.3% | inhibition [6] 0.995% | RAM network inhibition [7] 1.9%

CCOc1ccccc1NC(=O)CCS(=O)(=O)c1cccc2nonc12
inactive: growth inhibition [1] -15% | growth inhibition [2] -21.8% | viability increase [3] -4.44% | viability [4] 103% | viability [5] 96.3% | inhibition [6] 1.34% | RAM network inhibition [7] 5.48%

Cc1nnc(Sc2nc3c(c(=O)[nH]c(=O)n3C)n2CCCc2ccccc2)s1
inactive: growth inhibition [1] -8.19% | growth inhibition [2] -13.4% | viability increase [3] -2.42% | viability [4] 95.1% | viability [5] 94.7% | inhibition [6] 1.21% | RAM network inhibition [7] 2.87%

CC(=O)N(CCCN(C)C)CCC(C)CCC=C(C)C (stereo unspecified)
inactive: growth inhibition [1] -7.18% | growth inhibition [2] -5.88% | viability increase [3] -2.93% | viability [4] 94.1% | viability [5] 92.7% | inhibition [6] 0.41% | RAM network inhibition [7] 3.84%

CC(=O)N1CCc2cc(C(=O)CN3CCN(C(=O)c4ccco4)CC3)ccc21
inactive: growth inhibition [1] 4.58% | growth inhibition [2] 3.74% | viability increase [3] -2.02% | viability [4] 105% | viability [5] 93.3% | inhibition [6] 3.93% | RAM network inhibition [7] 2.07%

CCCCNc1ncnc2c1cnn2-c1ccc(Cl)cc1
inactive: growth inhibition [1] -7.84% | growth inhibition [2] -18.1% | viability increase [3] -6.6% | inhibition [6] 0.835% | RAM network inhibition [7] 5.62%
active: viability [4] 17.3% | viability [5] 20.4%

C=C(C)CSc1nnc(-c2ccc(OC)c(OC)c2)n1N
inactive: growth inhibition [1] 11.8% | growth inhibition [2] 7.34% | viability increase [3] -0.31% | viability [4] 96% | viability [5] 99.2% | inhibition [6] -0.36% | RAM network inhibition [7] 3.74%

Cc1ccc(O)c(C(=O)c2cnn(C(=O)Cc3csc(C)n3)c2)c1
inactive: growth inhibition [1] -1.97% | growth inhibition [2] 1.6% | viability increase [3] -0.48% | viability [4] 98.9% | viability [5] 88.3% | inhibition [6] -0.5% | RAM network inhibition [7] -1.67%

Cc1nc2ncnn2c(C)c1Cc1ccc(Cl)cc1F
inactive: growth inhibition [1] -9.96% | growth inhibition [2] -18.8% | viability increase [3] -1.72% | viability [4] 95.7% | viability [5] 92.2% | inhibition [6] 0.26% | RAM network inhibition [7] 6.16%

O=C(NCCOC(=O)c1ccc(S(=O)(=O)N2CCOCC2)cc1)c1cccnc1
inactive: growth inhibition [1] -19.9% | growth inhibition [2] -9.85% | viability increase [3] -0.91% | viability [4] 89.8% | viability [5] 91.7% | inhibition [6] 2.44% | RAM network inhibition [7] 2.11%

CCN1CCN(C(=O)C2CCN(Cc3nc(-c4cccc(Cl)c4)oc3C)CC2)CC1
inactive: growth inhibition [1] -1.82% | growth inhibition [2] -14.3% | viability increase [3] -4.04% | viability [4] 69% | viability [5] 72.4% | inhibition [6] 0.9% | RAM network inhibition [7] 1.16%

CC(CCc1ccccc1)C(=O)NO (stereo unspecified)
inactive: growth inhibition [1] -6.16% | growth inhibition [2] -10.5% | viability increase [3] -3.84% | viability [4] 95.6% | viability [5] 91.6% | inhibition [6] 0.87% | RAM network inhibition [7] 1.5%

O=C(C(Cc1ccccc1)n1cccc1)N1CCN(C2CCCCC2)CC1 (stereo unspecified)
inactive: growth inhibition [1] -10.9% | growth inhibition [2] -3.01% | viability increase [3] -3.47% | viability [4] 81.8% | viability [5] 88.7% | inhibition [6] 1.42% | RAM network inhibition [7] 8.24%

COc1ccc(N2C(=O)CC(NCc3cccc(F)c3)C2=O)cc1 (stereo unspecified)
inactive: growth inhibition [1] -6.89% | growth inhibition [2] -3.85% | viability increase [3] -0.75% | viability [4] 99.3% | viability [5] 98% | inhibition [6] 0.82% | RAM network inhibition [7] 5.38%

Nc1ccc(-c2nc3ccccc3[nH]2)cc1
inactive: growth inhibition [1] -6.98% | growth inhibition [2] -10.1% | viability increase [3] -3.12% | viability [4] 97.3% | viability [5] 87.8% | inhibition [6] 2.31% | RAM network inhibition [7] 4.57%

CC(=O)c1ccc2c3c(ccc(O)c13)CC2
inactive: growth inhibition [1] -1.21% | growth inhibition [2] 7.16% | viability increase [3] -4.04% | viability [4] 97.2% | viability [5] 88% | inhibition [6] 1.52% | RAM network inhibition [7] 5.46%

CCc1cc2c(NCC3CCCO3)ncnc2s1 (stereo unspecified)
inactive: growth inhibition [1] 2.17% | growth inhibition [2] 9.07% | viability increase [3] 0.8% | viability [4] 102% | viability [5] 95.6% | inhibition [6] 0.34% | RAM network inhibition [7] 4.46%

O=C(NCc1ccccc1)c1ccc(/C=N/O)nc1
inactive: growth inhibition [1] -17.6% | growth inhibition [2] -5.67% | viability increase [3] -0.06% | viability [4] 98.2% | viability [5] 106% | inhibition [6] 2.25% | RAM network inhibition [7] 6.66%

COc1cccc(C2CC(c3cccc(OC)c3)n3nc(N)nc3N2)c1 (stereo unspecified)
inactive: growth inhibition [1] -4.01% | growth inhibition [2] 3.82% | viability increase [3] -2.05% | viability [4] 95.2% | viability [5] 92.6% | inhibition [6] 0.07% | RAM network inhibition [7] 2.5%

CSc1ccc(S(=O)(=O)Nc2ccc3c(c2)OCCO3)cc1
inactive: growth inhibition [1] -3.2% | growth inhibition [2] -11% | viability increase [3] -3.95% | viability [4] 62.2% | viability [5] 71.9% | inhibition [6] 1.67% | RAM network inhibition [7] -0.87%

Cn1c(=O)oc2cc(S(=O)(=O)NC3CCCc4ccccc43)ccc21 (stereo unspecified)
inactive: growth inhibition [1] -25.4% | growth inhibition [2] -11.4% | viability increase [3] -1.98% | viability [4] 92.4% | viability [5] 90.7% | inhibition [6] 3.1% | RAM network inhibition [7] 6.28%

CCN(c1ccccc1)S(=O)(=O)c1ccc(N)cc1
inactive: growth inhibition [1] -4.66% | growth inhibition [2] -1.86% | viability increase [3] -1.02% | viability [4] 94.5% | viability [5] 98.1% | inhibition [6] 2.56% | RAM network inhibition [7] 2.68%

CCOC(=O)c1c(C)n(C)c2ccc(OCC(O)CN3CCC(C)CC3)cc12 (stereo unspecified)
inactive: growth inhibition [1] -1.52% | growth inhibition [2] 4.4% | viability increase [3] -5.47% | viability [4] 70.2% | viability [5] 75.8% | inhibition [6] 0.415% | RAM network inhibition [7] -0.57%

Cn1c(Cn2c(=O)sc3ccccc32)nnc1SCC(=O)Nc1ccc2c(c1)OCO2
inactive: growth inhibition [1] -1.55% | growth inhibition [2] 7.6% | viability increase [3] -5.8% | viability [4] 105% | viability [5] 99.6% | inhibition [6] 2.34% | RAM network inhibition [7] 3.46%

O=C(CN1CCOc2ccccc21)NCc1ccc(Cl)cc1
inactive: growth inhibition [1] -36.4% | growth inhibition [2] -1.02% | viability increase [3] -6.71% | viability [4] 90.8% | viability [5] 81.6% | inhibition [6] 0.665% | RAM network inhibition [7] -0.68%

COc1ccc(CNC(=O)c2cc(C3CC3)on2)cc1
inactive: growth inhibition [1] -3.07% | growth inhibition [2] 6.49% | viability increase [3] -1.95% | viability [4] 94.3% | viability [5] 95.5% | inhibition [6] -0.84% | RAM network inhibition [7] -2.3%

COC(=O)NCC(c1cccnc1)N1CCN(c2ccccc2F)CC1 (stereo unspecified)
inactive: growth inhibition [1] -5.28% | growth inhibition [2] -1.77% | viability increase [3] -0.18% | viability [4] 95.6% | viability [5] 102% | inhibition [6] 1.66% | RAM network inhibition [7] 1.57%

COc1ccc(NC2c3ccccc3C(=O)N2Cc2ccco2)cc1OC (stereo unspecified)
inactive: growth inhibition [1] 6.53% | growth inhibition [2] 6.86% | viability increase [3] -3.63% | viability [4] 97.5% | viability [5] 89.7% | inhibition [6] 0.985% | RAM network inhibition [7] 3.72%

O=C(NCC1COc2ccccc2O1)C1CCC(CNc2c(N3CCCCC3)c(=O)c2=O)CC1 (stereo unspecified)
inactive: growth inhibition [1] -8.76% | growth inhibition [2] -9.54% | viability increase [3] 0.01% | viability [4] 88.6% | viability [5] 86.4% | inhibition [6] 2.89% | RAM network inhibition [7] 4.02%

CC(=O)c1ccc(N2CCN(C(=O)c3cc4c(-c5ccccc5F)nn(C)c4s3)CC2)cc1
inactive: growth inhibition [1] 3.9% | growth inhibition [2] 2.33% | viability increase [3] -2.9% | viability [4] 66% | viability [5] 78% | inhibition [6] 2.27% | RAM network inhibition [7] 6.5%

CCOC(=O)CC(=O)Nc1ccc(Br)cc1C(=O)O
inactive: growth inhibition [1] -18.4% | growth inhibition [2] -18.8% | viability increase [3] 1.24% | viability [4] 101% | viability [5] 97.2% | inhibition [6] 2.16% | RAM network inhibition [7] 7.52%

Cn1cc(CC(=O)NCCCN2CCCC2=O)c2ccccc21
inactive: growth inhibition [1] -3.36% | growth inhibition [2] -11.5% | viability increase [3] -1.83% | viability [4] 99.3% | viability [5] 87.3% | inhibition [6] 0.77% | RAM network inhibition [7] -0.89%
